Molecules are shown by their SMILES. The source made the active and inactive calls. The rule behind the calls is not given here. Some results are limits rather than exact numbers.

For assay [1], the target named is T1, Ectonucleotide pyrophosphatase/phosphodiesterase family member 1 (Homo sapiens) (UniProt P22413).
T1 sequence (whole entry): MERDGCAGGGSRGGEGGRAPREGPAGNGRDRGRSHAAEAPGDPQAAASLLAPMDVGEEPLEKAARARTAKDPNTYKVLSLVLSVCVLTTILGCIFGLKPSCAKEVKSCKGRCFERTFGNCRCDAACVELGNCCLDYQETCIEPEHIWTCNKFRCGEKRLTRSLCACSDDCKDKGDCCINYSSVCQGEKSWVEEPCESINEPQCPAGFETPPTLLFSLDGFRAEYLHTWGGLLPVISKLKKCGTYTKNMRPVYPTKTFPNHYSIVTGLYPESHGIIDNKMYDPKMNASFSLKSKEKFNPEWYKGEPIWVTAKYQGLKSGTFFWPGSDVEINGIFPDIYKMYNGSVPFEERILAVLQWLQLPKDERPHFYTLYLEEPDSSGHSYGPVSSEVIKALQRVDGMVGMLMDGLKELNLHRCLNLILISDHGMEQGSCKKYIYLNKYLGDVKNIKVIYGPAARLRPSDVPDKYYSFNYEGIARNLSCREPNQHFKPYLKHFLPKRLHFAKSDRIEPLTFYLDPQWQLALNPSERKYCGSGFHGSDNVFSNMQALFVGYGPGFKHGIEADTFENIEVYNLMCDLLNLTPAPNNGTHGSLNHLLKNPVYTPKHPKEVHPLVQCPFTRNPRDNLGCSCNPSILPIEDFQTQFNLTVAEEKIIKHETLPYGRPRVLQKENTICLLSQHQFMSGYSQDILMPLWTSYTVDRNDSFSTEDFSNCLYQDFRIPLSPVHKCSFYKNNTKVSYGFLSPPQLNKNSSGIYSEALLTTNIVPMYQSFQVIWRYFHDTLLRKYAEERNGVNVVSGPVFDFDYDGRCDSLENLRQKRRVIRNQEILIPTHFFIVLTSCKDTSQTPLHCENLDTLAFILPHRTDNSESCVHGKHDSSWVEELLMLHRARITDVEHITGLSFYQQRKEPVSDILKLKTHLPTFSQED
Kind of assay: Inhibition of human NPP1 expressed in COS7 cells assessed as amount of inorganic phosphate released using ATP as the substrate at 100 uM after 15 mins by malachite green reagent method. In kind it is cell-based. The note with it: COS-7.

In the next assay the target is Autotaxin (Homo sapiens) (UniProt Q13822). Description: Inhibition of human secreted NPP2 expressed in COS7 cells assessed as production of p-nitrophenol using pnp-TMP as the substrate at 100 uM after 15 mins by malachite green reagent method. In kind it is cell-based. The note with it: COS-7. Summed up: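 Human NPP1, NPP2 (membrane lysate or conditioned medium for the secreted form) or NPP3 from transfected COS-7 cells, preincubated 3 min at 37 °C in 50 mM Tris pH 8.5 buffer with CaCl2, NaCl and KCl. Substrate and inhibitor both at 100 μM final. pnp-TMP: p-nitrophenol read at 405 nm at 15 min. ATP or Ap5A: stopped at 30 min with perchloric acid, then HPLC. Results as % residual activity versus control; three to six experiments in triplicate.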

Assay [2] concerns the target T2, P2Y purinoceptor 11 (Homo sapiens) (UniProt Q96G91).
T2 sequence (whole entry): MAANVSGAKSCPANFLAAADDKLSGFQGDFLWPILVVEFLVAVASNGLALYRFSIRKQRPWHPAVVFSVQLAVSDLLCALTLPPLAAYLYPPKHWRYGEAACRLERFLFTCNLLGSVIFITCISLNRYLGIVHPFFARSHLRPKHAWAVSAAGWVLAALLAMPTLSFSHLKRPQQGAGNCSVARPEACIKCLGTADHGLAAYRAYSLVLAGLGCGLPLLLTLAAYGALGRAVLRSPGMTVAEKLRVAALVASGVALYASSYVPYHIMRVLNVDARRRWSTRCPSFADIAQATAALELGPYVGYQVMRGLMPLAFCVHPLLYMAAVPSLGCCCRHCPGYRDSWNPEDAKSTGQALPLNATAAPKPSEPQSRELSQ
Description: Agonist activity at GFP tagged-human P2Y11 receptor expressed in human 1321N1 cells assessed as elevation in calcium level at 50 uM after 30 mins by fluorescence spectrophotometric analysis. In kind it is functional, cell-based.

Assay [3] deals with 5'-nucleotidase (Homo sapiens) (UniProt P21589). Description: Inhibition of human Ecto-5'-nucleotidase expressed in COS7 cells assessed as amount of inorganic phosphate released using AMP as the substrate at 100 uM after 15 mins by malachite green reagent method. The note with it: COS-7.
Chain of 5'-nucleotidase (Homo sapiens) (P21589 whole entry): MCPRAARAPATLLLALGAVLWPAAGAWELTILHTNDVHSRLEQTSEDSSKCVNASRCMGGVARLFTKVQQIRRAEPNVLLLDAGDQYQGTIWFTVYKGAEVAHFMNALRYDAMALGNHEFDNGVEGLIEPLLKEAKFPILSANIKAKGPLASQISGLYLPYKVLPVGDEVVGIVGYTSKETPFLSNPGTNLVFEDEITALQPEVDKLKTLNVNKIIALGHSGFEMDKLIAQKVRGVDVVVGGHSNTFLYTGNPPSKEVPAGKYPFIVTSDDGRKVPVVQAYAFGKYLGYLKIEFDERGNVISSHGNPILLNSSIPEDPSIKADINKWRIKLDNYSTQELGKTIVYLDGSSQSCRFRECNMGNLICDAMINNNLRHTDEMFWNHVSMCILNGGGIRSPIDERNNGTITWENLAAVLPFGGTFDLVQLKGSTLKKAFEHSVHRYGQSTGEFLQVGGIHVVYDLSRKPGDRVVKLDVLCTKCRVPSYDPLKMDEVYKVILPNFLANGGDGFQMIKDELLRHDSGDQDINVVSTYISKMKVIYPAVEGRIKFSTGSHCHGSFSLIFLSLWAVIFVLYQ
The target in assay [4] is T3, Ectonucleotide pyrophosphatase/phosphodiesterase family member 1 (Homo sapiens, UniProt P22413).
T3 sequence (P22413 whole entry): T1 sequence (whole entry)
Description: Inhibition of human NPP1 expressed in COS7 cells assessed as production of p-nitrophenol using pnp-TMP as the substrate after 15 mins […]. In kind it is cell-based, COS-7. The essentials: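 Human NPP1 COS-7 extract in Tris pH 8.5 buffer at 37 °C with pnp-TMP; p-nitrophenol read at 405 nm after 15 min. […] Values from Dixon and Cornish-Bowden plots of three independent experiments in triplicate.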

In assay [5] the target is T4, Ectonucleoside triphosphate diphosphohydrolase 2 (Homo sapiens) (UniProt Q9Y5L3).
T4 sequence (whole entry): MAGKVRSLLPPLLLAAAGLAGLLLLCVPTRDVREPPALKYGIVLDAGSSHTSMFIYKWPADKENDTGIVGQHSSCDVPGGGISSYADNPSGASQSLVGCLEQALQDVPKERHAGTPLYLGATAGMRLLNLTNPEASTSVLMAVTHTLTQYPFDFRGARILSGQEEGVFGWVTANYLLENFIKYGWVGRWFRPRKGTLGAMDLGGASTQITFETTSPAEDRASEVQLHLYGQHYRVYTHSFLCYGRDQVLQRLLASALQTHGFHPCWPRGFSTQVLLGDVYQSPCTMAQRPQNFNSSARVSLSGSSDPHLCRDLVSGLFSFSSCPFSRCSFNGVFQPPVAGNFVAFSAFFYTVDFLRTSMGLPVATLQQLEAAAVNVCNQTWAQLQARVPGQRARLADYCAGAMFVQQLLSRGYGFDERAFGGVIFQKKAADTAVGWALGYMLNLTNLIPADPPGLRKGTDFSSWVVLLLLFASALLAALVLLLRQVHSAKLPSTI
Kind of assay: Activity of human NTPDase2 expressed in COS7 cells assessed as amount of inorganic phosphate released using ATP as the substrate at 100 uM after 15 mins by malachite green reagent method. In kind it is cell-based. Particulars: COS-7. The essentials:
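Crude membrane-enriched protein extract of transiently transfected COS-7 cells, preincubated 3 min at 37 °C in Tris-Ringer buffer pH 7.3. Reaction started with 100 μM ATP, or with the analogue alone at 100 μM to test it as substrate. Stopped after 15 min with malachite green reagent; released Pi read at 630 nm. Mean ± SD, n = 3.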

In a further assay the target is T5, P2Y purinoceptor 11 (Homo sapiens, UniProt Q96G91).
T5 sequence (Q96G91 whole entry): T2 sequence (whole entry)
Kind of assay: Agonist activity at GFP tagged-human P2Y11 receptor expressed in human 1321N1 cells assessed as elevation in calcium level after 30 mins by fluorescence spectrophotometric analysis. In kind it is functional, cell-based.

Consider `Nc1ncnc2c1ncn2[C@H]1C[C@H](O)[C@@H](COP(=O)(O)CP(=O)(O)OP(=O)(O)CP(=O)(O)OC[C@H]2O[C@@H](n3cnc4c(N)ncnc43)C[C@@H]2O)O1`, for which the inhibition (in general, how much of the control response was suppressed) in assay [1] was above 90%; at Autotaxin (Homo sapiens), 60%; in assay [3], 80%. The outcome in assay [2] was inactive. The IC50 (as a rule, the concentration that gives 50% inhibition) in assay [4] stood at 50 µM. Further, the Ki (in general, the dissociation constant of the complex between target and ligand, obtained from inhibition or displacement) in assay [4] came to 51 µM.
In the case of `Nc1ncnc2c1ncn2[C@@H]1O[C@H](COP(=O)(O)CP(=O)(O)OP(=O)(O)CP(=O)(O)OC[C@H]2O[C@@H](n3cnc4c(N)ncnc43)[C@H](O)[C@@H]2O)[C@@H](O)[C@H]1O`, the Activity in assay [5] amounted to 0.1%. Also, on P2Y purinoceptor 11, the EC50 (in general, the concentration needed to bring the measured effect to its halfway point) is at least 40 µM. The inhibition in assay [1] was determined as 70%; on Autotaxin (Homo sapiens), 60%; in assay [3] it was 90%. For the same compound, in assay [4], the IC50 turned out to be 33 µM. In assay [4], the Ki was 13 µM.
Consider `BP(=O)(OP(=O)(O)CP(=O)(O)OC[C@H]1O[C@@H](n2cnc3c(N)ncnc32)C[C@@H]1O)OP(=O)(O)CP(=O)(O)OC[C@H]1O[C@@H](n2cnc3c(N)ncnc32)C[C@@H]1O`, for which the Activity in assay [5] was found to be 0.2%. Further, the inhibition in assay [1] is 70%; on Autotaxin (Homo sapiens), 60%. The result in assay [2] was inactive. Further, the inhibition result in assay [3] is “inactive”. Moreover, the IC50 in assay [4] amounted to 13 µM. Moreover, the Ki in assay [4] was 9 µM.
In the case of `BP(=O)(OP(=O)(O)CP(=O)(O)OC[C@H]1O[C@@H](n2cnc3c(N)ncnc32)[C@H](O)[C@@H]1O)OP(=O)(O)CP(=O)(O)OC[C@H]1O[C@@H](n2cnc3c(N)ncnc32)[C@H](O)[C@@H]1O`, at P2Y purinoceptor 11, the EC50 was found to be 13 µM. The inhibition in assay [1] was above 90%. Moreover, the inhibition on Autotaxin (Homo sapiens) was 60%. In addition, the inhibition result in assay [3] is “inactive”. In assay [4], the IC50 stood at 63 µM and the Ki came out at 20 µM.
